# Test results: ChEMBL document CHEMBL4000211, “Discovery of novel polycyclic spiro-fused carbocyclicoxindole-based anticancer agents” (Eur J Med Chem, 2017)
# Legend:
# [1] = test system: HCT-116; test: Induction of apoptosis in human HCT116 cells assessed as necrotic cells at 10 uM after 24 hrs by annexin V-FITC/propidium iodide staining-based flow cytometric method (reference value: 1.85%); assay type: functional
# [2] = test system: HCT-116; test: Cell cycle arrest in human HCT116 cells assessed as accumulation at sub G1 phase at 7.5 uM after 48 hrs by propidium iodide staining-based flow cytometric method (reference value: 0.86%); assay type: functional
# [3] = test system: HCT-116; test: Induction of apoptosis in human HCT116 cells assessed as viable cells at 10 uM after 24 hrs by annexin V-FITC/propidium iodide staining-based flow cytometric method (reference value: 93.48%); assay type: functional; details: HCT-116, 24 h, read-out: Activity
# Summary of the method: (§1)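 HCT116 cells seeded at 1×10⁶ cells/mL in 6-well plates for 24 h, then exposed to 0, 7.5, 10 or 12.5 μM for a further 24 h or 48 h. Cells washed twice in PBS, then stained with Annexin V-FITC plus PI (100 μg/mL stock) in binding buffer (10 mM HEPES, pH 7.4, 2.5 mM CaCl₂) for 30 min at room temperature in the dark. Early and late apoptotic fractions gated by flow cytometry.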
# [4] = test system: HCT-116; test: Induction of apoptosis in human HCT116 cells assessed as viable cells at 12.5 uM after 24 hrs by annexin V-FITC/propidium iodide staining-based flow cytometric method (reference value: 93.48%); assay type: functional; details: HCT-116, 24 h, read-out: Activity; summary of the method: as §1
# [5] = test system: A549; test: Antiproliferative activity against human A549 cells after 48 hrs by MTT assay; assay type: functional, cell-based; details: A549, 48 h
# Summary of the method: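 Cells seeded at 3×10³/well and grown 24 h, then exposed 48 h to six final concentrations, twofold steps down from 30. MTT (5 mg/mL) was added for 2–4 h at 37 °C. Supernatant was removed, formazan dissolved in DMSO, and OD read at 570 nm. Results are given as IC50, or as percent inhibition where IC50 exceeds the top concentration. At least three runs.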
# [6] = test system: HCT-116; test: Cell cycle arrest in human HCT116 cells assessed as accumulation at G2 phase at 7.5 uM after 48 hrs by propidium iodide staining-based flow cytometric method (reference value: 31.27%); assay type: functional
smiles,measurement,setting,value
C[C@@H]1Oc2ccc3ccccc3c2[C@@H]2[C@@H]1C=C(C=O)[C@@H](C)[C@]21C(=O)Nc2ccccc21,Activity,[1],2.46%
same,Activity,[2],4.19%
same,viability at 10 µM,[3],76.1%
same,viability at 12.5 µM,[4],46.6%
same,IC50,[5],18.3 µM
same,Activity,[6],26.41%
